Source: ChEMBL document CHEMBL4813967, “Tackling resistance in chronic myeloid leukemia: Novel cell death modulators with improved efficacy” (Eur J Med Chem, 2021)

Experiments:
K562 [1] = assay: Induction of cell sensitization to imatinib in imatinib-resistant human K562 cells assessed as cell death at 5 uM incubated for 72 hrs in presence of 1 uM imatinib by PI staining based flow cytometry (reference value: 19%); format: functional
[2] = Cytotoxicity against human HS5 cells assessed as cell death at 5 uM incubated for 72 hrs in presence of imatinib by PI staining based flow cytometry; settings: hs5, 72 h
Procedure, shortened: (§1)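 HS-5 stromal cells in DMEM with 10% FCS, 5% CO2, 37 °C. Seeded 0.5×10^5/well, given compound (5 µM) alone or with imatinib, and incubated 72 h. Cells stained with PI/Triton X-100 for 2 h at 4 °C. Dead cells counted by flow cytometry as sub-G1 nuclei. DMSO vehicle control included.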

K562 [3] = assay: Cytotoxicity against imatinib-resistant human K562 cells assessed as cell death at 5 uM incubated for 72 hrs by propidium iodide staining based flow cytometry; settings: k562, 72 h
Procedure, shortened: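 K562-resistant cells, a doxorubicin-resistant K562 subclone (KD225), grown in RPMI 1640 with 10% FCS. Seeded 2×10^5/well and exposed 72 h to compound alone or with 1 µM imatinib. PI/Triton X-100 staining 2 h at 4 °C; flow cytometry scoring sub-G1 nuclei as dead cells. DMSO vehicle (≤0.1%) controls. Mean ± SEM of ≥3 experiments.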

K562 [4] = assay: Induction of cell sensitization to imatinib in imatinib-resistant human K562 cells assessed as cell death at 10 uM incubated for 72 hrs in presence of 1 uM imatinib by PI staining based flow cytometry (reference value: 19%); format: functional
COS-7 [5] = assay: Cytotoxicity against African green monkey COS7 cells assessed as cell viability at 10 uM incubated for 72 hrs by MTT assay; settings: chlorocebus aethiops, cos-7, 72 h
[6] = Cytotoxicity against human HS5 cells assessed as cell death at 5 uM incubated for 72 hrs by PI staining based flow cytometry; settings: hs5, 72 h; procedure, shortened: as §1
[7] = biological target: T1, Peroxisome proliferator-activated receptor gamma (Homo sapiens, UniProt P37231); assay: Agonist activity at Gal4-fused human PPARgamma transfected in African green monkey COS7 cells co-transfected with pGal5-TK-pGL3 and pRenilla-CMV assessed as receptor transactivation at 10 uM incubated for 39 hrs by dual luciferase reporter gene assay relative to piaglitazone; format: cell-based; settings: COS-7, human, read-out: max activation
T1 sequence (P37231 whole entry): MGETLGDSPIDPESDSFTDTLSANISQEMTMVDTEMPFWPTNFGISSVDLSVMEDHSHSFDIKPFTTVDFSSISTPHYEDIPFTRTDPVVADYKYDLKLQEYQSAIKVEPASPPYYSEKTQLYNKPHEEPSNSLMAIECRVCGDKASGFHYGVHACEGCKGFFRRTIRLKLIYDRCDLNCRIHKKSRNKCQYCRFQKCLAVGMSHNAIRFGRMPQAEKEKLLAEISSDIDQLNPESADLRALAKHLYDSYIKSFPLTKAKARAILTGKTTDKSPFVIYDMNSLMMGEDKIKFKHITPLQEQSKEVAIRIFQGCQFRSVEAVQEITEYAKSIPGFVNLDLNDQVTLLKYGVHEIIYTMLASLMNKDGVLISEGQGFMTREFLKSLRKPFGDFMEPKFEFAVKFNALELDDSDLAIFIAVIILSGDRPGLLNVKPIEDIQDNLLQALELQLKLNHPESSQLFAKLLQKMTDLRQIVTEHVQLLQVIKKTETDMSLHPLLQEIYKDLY
Procedure, shortened: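 COS-7 cells (10^4/well, triplicates) grown 24 h, then transiently transfected with pGal5-TK-pGL3 (90 ng), pGal4-hPPARγDEF (9 ng) and pRenilla-CMV (3 ng). Compound added 7 h later, incubation 39 h. Cells lysed by freezing at -80 °C overnight plus lysis buffer. Firefly luciferase normalised to Renilla. Activity at 10 µM expressed relative to pioglitazone at 10 µM (100%). Mean ± SD of ≥3 experiments.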

COS-7 [8] = assay: Cytotoxicity against African green monkey COS7 cells assessed as cell viability at 10 uM incubated for 72 hrs by MTT assay; format: cell-based; settings: chlorocebus aethiops, cos-7, 72 h
Procedure, shortened: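 COS-7 cells in DMEM with 10% FCS and L-glutamine, no antibiotics or phenol red. Seeded 2×10^3/well in triplicate, grown 24 h, then compound added at 10 µM final and incubated 72 h. Modified MTT (tetrazolium) metabolic-activity readout by absorbance. DMSO control set to 100%; DMSO ≤0.1%. Mean + SD of ≥3 experiments, triplicate determinations.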

[9] = biological target: T2, Signal transducer and activator of transcription 5A (Homo sapiens) (UniProt P42229); assay: Inhibition of STAT5 phosphorylation at Y694/699 residue in imatinib-resistant human K562 cells assessed as phosphorylated STAT5 level at 5 uM incubated for 6 hrs in presence of imatinib by Jess Simple Western immunoassay (reference value: 100%); format: cell-based; parameters: scale not given: the % may be the effect or the level left
T2 sequence (whole entry): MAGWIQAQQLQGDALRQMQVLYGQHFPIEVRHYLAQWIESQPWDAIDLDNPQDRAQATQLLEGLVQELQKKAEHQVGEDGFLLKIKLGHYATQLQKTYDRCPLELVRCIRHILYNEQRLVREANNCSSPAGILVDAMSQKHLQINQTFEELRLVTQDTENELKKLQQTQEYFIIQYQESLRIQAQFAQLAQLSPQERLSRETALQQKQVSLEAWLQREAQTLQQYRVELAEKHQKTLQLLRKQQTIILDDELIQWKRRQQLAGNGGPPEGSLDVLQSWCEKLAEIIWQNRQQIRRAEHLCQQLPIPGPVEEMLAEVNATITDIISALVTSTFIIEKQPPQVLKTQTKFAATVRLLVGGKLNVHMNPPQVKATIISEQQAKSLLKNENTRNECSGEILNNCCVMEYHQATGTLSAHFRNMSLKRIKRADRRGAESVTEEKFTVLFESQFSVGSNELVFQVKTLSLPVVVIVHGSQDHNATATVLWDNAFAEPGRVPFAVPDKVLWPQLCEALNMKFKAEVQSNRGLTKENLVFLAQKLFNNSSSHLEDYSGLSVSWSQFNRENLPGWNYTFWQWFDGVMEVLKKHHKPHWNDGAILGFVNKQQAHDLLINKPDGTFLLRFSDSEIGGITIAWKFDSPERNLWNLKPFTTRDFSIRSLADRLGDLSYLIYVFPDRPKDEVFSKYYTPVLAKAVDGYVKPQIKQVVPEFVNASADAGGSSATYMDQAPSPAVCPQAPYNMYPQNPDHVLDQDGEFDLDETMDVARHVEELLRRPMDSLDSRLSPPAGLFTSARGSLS

[10] = Modulation of STAT5 expression in imatinib-resistant human K562 cells assessed as STAT5 level at 5 uM measured after 6 hrs in presence of imatinib by Jess Simple Western immunoassay (reference value: 100%); format: functional
[11] = biological target: T2, Signal transducer and activator of transcription 5A (Homo sapiens); assay: Inhibition of STAT5 phosphorylation at Y694/699 residue in imatinib-resistant human K562 cells assessed as phosphorylated STAT5 level at 5 uM incubated for 6 hrs by Jess Simple Western immunoassay (reference value: 100%); format: cell-based; parameters: scale not given: the % may be the effect or the level left
Procedure, shortened: (§2)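 K562-resistant (doxorubicin-resistant KD225) cells treated 6 h with compound at 5 µM, alone or with 1 µM imatinib, against a DMSO control. Total protein extracts analysed by capillary Jess Simple Western. STAT5 antibody 10 µg/ml with 0.2 mg/ml lysate; pSTAT5 (Y694/699) antibody 20 µg/ml with 2 mg/ml lysate. GAPDH (0.4 µg/ml) as loading reference; HRP anti-rabbit secondary.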

[12] = Modulation of STAT5 expression in imatinib-resistant human K562 cells assessed as STAT5 level at 5 uM measured after 6 hrs by Jess Simple Western immunoassay (reference value: 100%); format: functional; procedure, shortened: as §2

Row | Structure (SMILES) | Activity (K562 [1]) [%] | Activity [2] | Activity (K562 [3]) | Activity (K562 [4]) [%] | Activity (COS-7 [5]) | Activity [6] | Emax at 10 µM [7] [%] | Activity (COS-7 [8]) | Activity [9] [%] | Activity [10] [%] | Activity [11] [%] | Activity [12] [%]
1 | CCCc1nc2c(OC)cccc2n1Cc1ccc(-c2ccccc2C(=O)OC)cc1 | 57 | Non-Toxic | <= 20% | >85 | Non-Toxic | Non-Toxic | 20.7 | Non-Toxic | – | – | – | –
2 | CCCc1nc2c([N+](=O)[O-])cccc2n1Cc1ccc(-c2ccccc2C#N)cc1 | 50 | Non-Toxic | <= 20% | >85 | Non-Toxic | Non-Toxic | 37.9 | Non-Toxic | – | – | – | –
3 | CCCc1nc2c(OC)cccc2n1Cc1ccc(-c2ccccc2C#N)cc1 | 50 | Non-Toxic | <= 20% | >85 | Non-Toxic | Non-Toxic | 45.9 | Non-Toxic | – | – | – | –
4 | CCCc1nc2c(Br)cccc2n1Cc1ccc(-c2ccccc2C#N)cc1 | >76 | Non-Toxic | <= 20% | >85 | Non-Toxic | Non-Toxic | 41.1 | Non-Toxic | 4 | 103 | 90 | 107
5 | CCCc1nc2c(Cl)cccc2n1Cc1ccc(-c2ccccc2C(=O)OC)cc1 | 57 | Non-Toxic | <= 20% | >85 | Non-Toxic | Non-Toxic | 22.2 | Non-Toxic | 3 | 101 | 87 | 103
6 | CCCc1nc2c(Br)cccc2n1Cc1ccc(-c2ccccc2C(=O)OC)cc1 | 26 | Non-Toxic | <= 20% | 66 | Non-Toxic | Non-Toxic | 11.6 | Non-Toxic | 27 | 116 | 89 | 103
7 | CCCc1nc2ccc(Br)cc2n1Cc1ccc(-c2ccccc2C(=O)OC)cc1 | – | – | – | 63 | – | – | – | – | – | – | – | –
8 | CCCc1nc2c(C)cccc2n1Cc1ccc(-c2ccccc2C(=O)OC)cc1 | 40 | Non-Toxic | <= 20% | >85 | Non-Toxic | Non-Toxic | 13.8 | Non-Toxic | – | – | – | –
9 | CCCc1nc2cc(Br)ccc2n1Cc1ccc(-c2ccccc2C(=O)OC)cc1 | – | – | – | 31 | – | – | – | – | – | – | – | –
10 | CCCc1nc2c(N)cccc2n1Cc1ccc(-c2ccccc2C#N)cc1 | 28 | Non-Toxic | <= 20% | – | Non-Toxic | Non-Toxic | 43 | Non-Toxic | – | – | – | –
11 | CCCc1nc2c(N)cccc2n1Cc1ccc(-c2ccccc2C(=O)OC)cc1 | 26 | Non-Toxic | <= 20% | – | Non-Toxic | Non-Toxic | 0.11 | Non-Toxic | – | – | – | –
12 | CCCc1nc2c(C)cccc2n1Cc1ccc(-c2ccccc2C#N)cc1 | 50 | Non-Toxic | <= 20% | >85 | Non-Toxic | Non-Toxic | 32.2 | Non-Toxic | – | – | – | –
13 | CCCc1nc2c([N+](=O)[O-])cccc2n1Cc1ccc(-c2ccccc2C(=O)OC)cc1 | 57 | Non-Toxic | <= 20% | >85 | Non-Toxic | Non-Toxic | 15 | Non-Toxic | – | – | – | –
